ChEMBL document CHEMBL1122426, “Radioiodine-labeled N,N-dimethyl-N'-(2-hydroxy-3-alkyl-5-iodobenzyl)-1,3-propanediamines for brain perfusion imaging” (J Med Chem, 1983)

Columns and labels:
Rattus norvegicus [1] = test: Biodistribution of I-125 labeled compound in rat blood, 1 hr after intravenous injection. value expressed in average % dose per organ; format: ADME, organism-based; conditions: in vivo
Rattus norvegicus [2] = test: Biodistribution of I-125 labeled compound in rat blood, 2 min after intravenous injection. value expressed in average % dose per organ; format: ADME, organism-based; conditions: in vivo
Rattus norvegicus [3] = test: Biodistribution of I-125 labeled compound in rat brain, 1 hr after intravenous injection. value expressed in average % dose per organ; format: ADME, organism-based; conditions: in vivo
Rattus norvegicus [4] = test: Biodistribution of I-125 labeled compound in rat brain to blood ratio, 2 min after intravenous injection. value expressed in % dose per gram ratio; format: ADME, organism-based
Summary of the method: (§1)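 Rats given I-125 diamine iv; tissue activity at 2 min or 1 h compared with diluted injected-dose aliquots. % dose per gram approximated as % dose per organ divided by mean organ weight (brain 1.65 g; blood 18 g). Ratio taken from the per-gram values.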

Rattus norvegicus [5] = test: Biodistribution of I-125 labeled compound in rat liver, 1 hr after intravenous injection. value expressed in average % dose per organ; format: ADME, organism-based; conditions: in vivo
Rattus norvegicus [6] = test: Biodistribution of I-125 labeled compound in rat liver, 2 min after intravenous injection. value expressed in average % dose per organ; format: ADME, organism-based; conditions: in vivo
Rattus norvegicus [7] = test: Biodistribution of I-125 labeled compound in rat lungs, 1 hr after intravenous injection. value expressed in average % dose per organ; format: ADME, organism-based, Lung; conditions: in vivo
Rattus norvegicus [8] = test: Biodistribution of I-125 labeled compound in rat thyroid, 2 min after intravenous injection. value expressed in average % dose per organ; format: ADME, organism-based, Thyroid gland; conditions: in vivo
Rattus norvegicus [9] = test: Biodistribution of I-125 labeled compound in rat brain, 2 min after intravenous injection. value expressed in average % dose per organ; format: ADME, organism-based; conditions: in vivo
Rattus norvegicus [10] = test: Biodistribution of I-125 labeled compound in rat heart, 1 hr after intravenous injection. value expressed in average % dose per organ; format: ADME, organism-based; conditions: in vivo
Rattus norvegicus [11] = species on record: Rattus norvegicus; test: Distribution coefficient at pH 7.0 in rat; format: ADME, organism-based
Summary of the method: (§2)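 Octanol/buffer partition: I-125 labeled diamine mixed with 3 g each of 1-octanol and 0.1 M phosphate buffer at pH 7.0 or 7.4, vortexed 3× 1 min, centrifuged 5 min. Two 0.5 g samples of each layer counted. Value is cpm/g octanol over cpm/g buffer, usually repeated three times.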

Rattus norvegicus [12] = species on record: Rattus norvegicus; test: Distribution coefficient at pH 7.4 in rat; format: ADME, organism-based; summary of the method: as §2
Rattus norvegicus [13] = test: Biodistribution of I-125 labeled compound in rat thyroid, 1 hr after intravenous injection. value expressed in average % dose per organ; format: ADME, organism-based, Thyroid gland; conditions: in vivo
[14] = The protein binding ability of compound was expressed in Percent free; format: ADME; conditions: read-out: % free
Summary of the method: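 Binding to pooled human serum was measured by equilibrium dialysis. 0.4 mL serum and 0.4 mL 0.15 M phosphate buffer, pH 7.4, were separated by a membrane, and 0.025 μCi radiolabeled diamine was added on the buffer side. Cells were rotated at 37 °C for 18 h, and aliquots from both sides were weighed and counted. % free = buffer/serum radioactivity concentration ratio × 100. The membrane was also counted.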

Rattus norvegicus [15] = test: Biodistribution of I-125 labeled compound in rat lungs, 2 min after intravenous injection. value expressed in average % dose per organ; format: ADME, organism-based, Lung; conditions: in vivo
Rattus norvegicus [16] = test: Biodistribution of I-125 labeled compound in rat muscle, 1 hr after intravenous injection. value expressed in average % dose per organ; format: ADME, organism-based, Muscle tissue; conditions: in vivo
Rattus norvegicus [17] = test: Biodistribution of I-125 labeled compound in rat muscle, 2 min after intravenous injection. value expressed in average % dose per organ; format: ADME, organism-based, Muscle tissue; conditions: in vivo
Rattus norvegicus [18] = test: Biodistribution of I-125 labeled compound in rat heart, 2 min after intravenous injection. value expressed in average % dose per organ; format: ADME, organism-based; conditions: in vivo
Rattus norvegicus [19] = test: Biodistribution of I-125 labeled compound in rat brain to blood ratio, 1 hr after intravenous injection. value expressed in % dose per gram ratio; format: ADME, organism-based; summary of the method: as §1
Rattus norvegicus [20] = test: Biodistribution of I-125 labeled compound in rat lungs, 1 hr after intravenous injection. value expressed in average % dose per organ; value may range from 11.5 to 26.1; format: ADME, organism-based, Lung; conditions: in vivo
Rattus norvegicus [21] = test: Biodistribution of I-125 labeled compound in rat blood, 1 hr after intravenous injection. value expressed in average % dose per organ; value may range from 0.99 to 1.37; format: ADME, organism-based; conditions: in vivo
Rattus norvegicus [22] = test: Biodistribution of I-125 labeled compound in rat heart, 2 min after intravenous injection. value expressed in average % dose per organ; value may range from 2.20 to 3.07; format: ADME, organism-based; conditions: in vivo
Rattus norvegicus [23] = test: Biodistribution of I-125 labeled compound in rat brain, 1 hr after intravenous injection. value expressed in average % dose per organ; value may range from 1.51 to 2.17; format: ADME, organism-based; conditions: in vivo
Rattus norvegicus [24] = test: Biodistribution of I-125 labeled compound in rat brain, 2 min after intravenous injection. value expressed in average % dose per organ; value may range from 1.45 to 1.89; format: ADME, organism-based; conditions: in vivo
Rattus norvegicus [25] = test: Biodistribution of I-125 labeled compound in rat blood, 2 min after intravenous injection. value expressed in average % dose per organ; value may range from 2.74 to 5.33; format: ADME, organism-based; conditions: in vivo
Rattus norvegicus [26] = test: Biodistribution of I-125 labeled compound in rat liver, 1 hr after intravenous injection. value expressed in average % dose per organ; value may range from 7.32 to 10.1; format: ADME, organism-based; conditions: in vivo
Rattus norvegicus [27] = test: Biodistribution of I-125 labeled compound in rat liver, 2 min after intravenous injection. value expressed in average % dose per organ; value may range from 6.36 to 14.2; format: ADME, organism-based; conditions: in vivo
Rattus norvegicus [28] = test: Biodistribution of I-125 labeled compound in rat thyroid, 2 min after intravenous injection. value expressed in average % dose per organ; value may range from 0.15 to 0.25; format: ADME, organism-based, Thyroid gland; conditions: in vivo
Rattus norvegicus [29] = test: Biodistribution of I-125 labeled compound in rat heart, 1 hr after intravenous injection. value expressed in average % dose per organ; value may range from 1.12 to 1.86; format: ADME, organism-based; conditions: in vivo
Rattus norvegicus [30] = test: Biodistribution of I-125 labeled compound in rat thyroid, 1 hr after intravenous injection. value expressed in average % dose per organ; value may range from 0.16 to 0.26; format: ADME, organism-based, Thyroid gland; conditions: in vivo
Rattus norvegicus [31] = test: Biodistribution of I-125 labeled compound in rat lungs, 2 min after intravenous injection. value expressed in average % dose per organ; value may range from 24.6 to 42.2; format: ADME, organism-based, Lung; conditions: in vivo
Rattus norvegicus [32] = test: Biodistribution of I-125 labeled compound in rat muscle, 1 hr after intravenous injection. value expressed in average % dose per organ; value may range from 11.3 to 17.1; format: ADME, organism-based, Muscle tissue; conditions: in vivo
Rattus norvegicus [33] = test: Biodistribution of I-125 labeled compound in rat muscle, 2 min after intravenous injection. value expressed in average % dose per organ; value may range from 4.59 to 12.0; format: ADME, organism-based, Muscle tissue; conditions: in vivo

With `CN(C)CCCNCc1cc(I)cc(C(C)(C)C)c1O` the “Average dose per organ” value (Rattus norvegicus [1]) was 2.79%, the “Average dose per organ” value (Rattus norvegicus [2]) was 4.16% and the “Average dose per organ” value (Rattus norvegicus [3]) was 1.67%. The Ratio (Rattus norvegicus [4]) was 4.31%, the “Average dose per organ” value (Rattus norvegicus [5]) was 7.38% and the “Average dose per organ” value (Rattus norvegicus [6]) was 11.7%. The “Average dose per organ” value (Rattus norvegicus [7]) was 15.4%, the “Average dose per organ” value (Rattus norvegicus [8]) was 0.17% and the “Average dose per organ” value (Rattus norvegicus [9]) was 1.67%. The “Average dose per organ” value (Rattus norvegicus [10]) was 1.33%, the Distribution coefficient (Rattus norvegicus [11]) was 522 and the Distribution coefficient (Rattus norvegicus [12]) was 1390. For the same compound, the “Average dose per organ” value (Rattus norvegicus [13]) was 0.2%, the fraction unbound [14] was 0.0607 and the “Average dose per organ” value (Rattus norvegicus [15]) was 28.2%. For the same compound, the “Average dose per organ” value (Rattus norvegicus [16]) was 14.1%, the “Average dose per organ” value (Rattus norvegicus [17]) was 6.44% and the “Average dose per organ” value (Rattus norvegicus [18]) was 3.16%. For the same compound, the Ratio (Rattus norvegicus [19]) was 6.43%.
For `CCCc1cc(I)cc(CNCCCN(C)C)c1O`, the “Average dose per organ” value (Rattus norvegicus [20]) was 16.1%, the “Average dose per organ” value (Rattus norvegicus [21]) was 1.15% and the Ratio (Rattus norvegicus [4]) was 4.49%. The “Average dose per organ” value (Rattus norvegicus [22]) was 2.67%, the “Average dose per organ” value (Rattus norvegicus [23]) was 1.79% and the “Average dose per organ” value (Rattus norvegicus [24]) was 1.71%. The “Average dose per organ” value (Rattus norvegicus [25]) was 4.09%, the “Average dose per organ” value (Rattus norvegicus [26]) was 8.01% and the “Average dose per organ” value (Rattus norvegicus [27]) was 9.54%. The “Average dose per organ” value (Rattus norvegicus [28]) was 0.17%, the “Average dose per organ” value (Rattus norvegicus [29]) was 1.49% and the Distribution coefficient (Rattus norvegicus [11]) was 44.8. The Distribution coefficient (Rattus norvegicus [12]) was 176, the “Average dose per organ” value (Rattus norvegicus [30]) was 0.21% and the fraction unbound [14] was 0.159. The “Average dose per organ” value (Rattus norvegicus [31]) was 33%, the “Average dose per organ” value (Rattus norvegicus [32]) was 14.6% and the “Average dose per organ” value (Rattus norvegicus [33]) was 7.44%. It also gave a Ratio (Rattus norvegicus [19]) of 16.7%.
